Test results reported in ChEMBL document CHEMBL1154802, “Antiestrogenic constituents of the Thai medicinal plants Capparis flavicans and Vitex glabrata” (2009).
Active and inactive are the calls of the source. The calls are words filed in the database; no cut-off is given here.

Tests used:
MCF7 [1] = experiment: Antiestrogenic activity in human MCF7 cells assessed as drug level causing inhibition of 100 pM E2-enhanced cell proliferation to level equivalent to 50 pM E2 after 96 hrs by alamar blue assay; type: functional
In short: (§1)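 Cells seeded at 1 × 10^4 per well in phenol red-free RPMI with 5% DCC-treated FBS. E2 was added from a 20 nM solution to give 100 pM and preincubated 1 h at 37 °C, 5% CO2. Compounds were then added at 0.1, 1, 10 and 100 µM for 96 h, with serially diluted tamoxifen as positive control. Antagonism was judged from cell populations. iEqE values were obtained by linear regression over four concentrations.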

MCF7 [2] = experiment: Antiestrogenic activity in human MCF7 cells assessed as drug level causing inhibition of 100 pM E2-enhanced cell proliferation to level equivalent to 10 pM E2 after 96 hrs by alamar blue assay; type: functional; in short: as §1
T47D [3] = experiment: Antiestrogenic activity in human T47D cells assessed as drug level causing inhibition of 100 pM E2-enhanced cell proliferation to level equivalent to 50 pM E2 after 96 hrs by alamar blue assay; type: functional; in short: as §1
MCF7 [4] = experiment: Antiestrogenic activity in human MCF7 cells assessed as inhibition of E2-enhanced cell proliferation at 0.1 to 100 uM after 96 hrs by alamar blue assay; type: functional; in short: as §1
T47D [5] = experiment: Antiestrogenic activity in human T47D cells assessed as drug level causing inhibition of 100 pM E2-enhanced cell proliferation to level equivalent to 1 pM E2 after 96 hrs by alamar blue assay; type: functional; in short: as §1
T47D [6] = experiment: Stimulation of human T47D cell proliferation up to 100 uM after 96 hrs by alamar blue assay relative to estradiol; type: functional, cell-based
In short: (§2)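 Compounds were given alone at 0.1, 1, 10 and 100 µM, and stimulation of proliferation was compared with estradiol at 1–100 pM. Cell proliferation assay as in an earlier report.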

T47D [7] = experiment: Antiestrogenic activity in human T47D cells assessed as drug level causing inhibition of 100 pM E2-enhanced cell proliferation to level equivalent to 10 pM E2 after 96 hrs by alamar blue assay; type: functional; in short: as §1
MCF7 [8] = experiment: Stimulation of human MCF7 cell proliferation up to 100 uM after 96 hrs by alamar blue assay relative to estradiol; type: functional, cell-based; in short: as §2
MCF7 [9] = experiment: Antiestrogenic activity in human MCF7 cells assessed as drug level causing inhibition of 100 pM E2-enhanced cell proliferation to level equivalent to 1 pM E2 after 96 hrs by alamar blue assay; type: functional; in short: as §1
T47D [10] = experiment: Antiestrogenic activity in human T47D cells assessed as inhibition of E2-enhanced cell proliferation at 0.1 to 100 uM after 96 hrs by alamar blue assay; type: functional; in short: as §1

Q: Which results are given for `COc1cc([C@H]2OC[C@H]3[C@@H]2CO[C@@H]3c2cc(OC)c(O[C@@H]3O[C@H](CO)[C@@H](O)[C@H](O)[C@H]3O)c(OC)c2)ccc1O`?
A: Activity (MCF7 [1]): <0.1 µM; Activity (MCF7 [2]): <0.1 µM; Activity (T47D [3]): <0.1 µM; inhibition (INH) (MCF7 [4]): >90%; Activity (T47D [5]): >100 µM; Activity (T47D [6]): inactive; Activity (T47D [7]): 2 µM; Activity (MCF7 [8]): inactive; Activity (MCF7 [9]): >100 µM

Q: How did the Activity (MCF7 [1]) turn out when `COc1cc(O[C@@H]2O[C@H](CO)[C@@H](O)[C@H](O)[C@H]2O)cc(OC)c1O` [KOABURASIDE] was run?
A: Its Activity is less than 0.1 µM.

Q: What about the Activity (MCF7 [2]) of the same compound?
A: Its Activity is less than 0.1 µM.

Q: And the Activity (T47D [3])?
A: Its Activity is 2 µM.

Q: What about the “inhibition (INH)” value (MCF7 [4]) of the same compound?
A: Its value is greater than 90%.

Q: And the Activity (T47D [5])?
A: Its Activity is 70 µM.

Q: What about the Activity (T47D [6]) of the same compound?
A: The Activity was “inactive”.

Q: And the Activity (T47D [7])?
A: Its Activity is 37 µM.

Q: What about the Activity (MCF7 [8]) of the same compound?
A: Its Activity is “inactive”.

Q: What about the Activity (MCF7 [9]) of the same compound?
A: Its Activity is greater than 100 µM.

Q: How did the Activity (MCF7 [1]) turn out when `Nc1ncnc2c1ncn2[C@@H]1O[C@H](CO)[C@@H](O)[C@H]1O` [ADENOSINE] was run?
A: The Activity was less than 0.1 µM.

Q: And the Activity (MCF7 [2])?
A: Its Activity is less than 0.1 µM.

Q: What about the Activity (T47D [3]) of the same compound?
A: Its Activity is 2 µM.

Q: What about the “inhibition (INH)” value (MCF7 [4]) of the same compound?
A: The value was greater than 90%.

Q: And the Activity (T47D [5])?
A: Its Activity is greater than 100 µM.

Q: What about the Activity (T47D [6]) of the same compound?
A: Its Activity is “inactive”.

Q: What about the Activity (T47D [7]) of the same compound?
A: Its Activity is 69 µM.

Q: And the Activity (MCF7 [8])?
A: The Activity was “inactive”.

Q: And the Activity (MCF7 [9])?
A: The Activity was greater than 100 µM.

Q: For `O=c1cc(-c2ccc(O)cc2)oc2cc(O[C@@H]3O[C@H](CO)[C@@H](O)[C@H](O)[C@H]3O)cc(O)c12` [APIGETRIN], which Activity (MCF7 [1]) is on record?
A: The Activity was less than 0.1 µM.

Q: What about the Activity (MCF7 [2]) of the same compound?
A: Its Activity is less than 0.1 µM.

Q: And the Activity (T47D [3])?
A: The Activity was less than 0.1 µM.

Q: And the “inhibition (INH)” value (MCF7 [4])?
A: Its value is greater than 90%.

Q: And the Activity (T47D [5])?
A: Its Activity is 2 µM.

Q: What about the Activity (T47D [6]) of the same compound?
A: The Activity was “inactive”.

Q: And the Activity (T47D [7])?
A: Its Activity is less than 0.1 µM.

Q: And the Activity (MCF7 [8])?
A: Its Activity is “inactive”.

Q: What about the Activity (MCF7 [9]) of the same compound?
A: Its Activity is greater than 100 µM.

Q: For `COc1cc(/C=C/C(=O)O[C@H]2C[C@@H]3C(C(=O)O)=CO[C@@H](O[C@@H]4O[C@H](CO)[C@@H](O)[C@H](O)[C@H]4O)[C@@H]3[C@@H]2C)ccc1O` [KHAINAOSIDE B], which “inhibition (INH)” value (T47D [10]) is on record?
A: Its value is greater than 90%.

Q: And the Activity (MCF7 [1])?
A: Its Activity is less than 0.1 µM.

Q: And the Activity (MCF7 [2])?
A: Its Activity is less than 0.1 µM.

Q: And the Activity (T47D [3])?
A: Its Activity is less than 0.1 µM.

Q: What about the “inhibition (INH)” value (MCF7 [4]) of the same compound?
A: Its value is greater than 90%.

Q: What about the Activity (T47D [5]) of the same compound?
A: Its Activity is greater than 100 µM.

Q: What about the Activity (T47D [6]) of the same compound?
A: The Activity was “inactive”.

Q: And the Activity (T47D [7])?
A: The Activity was less than 0.1 µM.

Q: And the Activity (MCF7 [8])?
A: The Activity was “inactive”.

Q: And the Activity (MCF7 [9])?
A: Its Activity is greater than 100 µM.
